Laboratory results published in ChEMBL document CHEMBL1126246, “Ester and amide derivatives of E64c as inhibitors of platelet calpains” (J Med Chem, 1992).

Legend:
[1] = target: T1, Calpain-1 catalytic subunit (Homo sapiens, UniProt P07384); experiment: The calpain inhibitory activity(I 50) was measured as ability to enter the platelet to inhibit calpain after cell lysis(assay 2); conditions: read-out: I50
T1 sequence (P07384 whole entry): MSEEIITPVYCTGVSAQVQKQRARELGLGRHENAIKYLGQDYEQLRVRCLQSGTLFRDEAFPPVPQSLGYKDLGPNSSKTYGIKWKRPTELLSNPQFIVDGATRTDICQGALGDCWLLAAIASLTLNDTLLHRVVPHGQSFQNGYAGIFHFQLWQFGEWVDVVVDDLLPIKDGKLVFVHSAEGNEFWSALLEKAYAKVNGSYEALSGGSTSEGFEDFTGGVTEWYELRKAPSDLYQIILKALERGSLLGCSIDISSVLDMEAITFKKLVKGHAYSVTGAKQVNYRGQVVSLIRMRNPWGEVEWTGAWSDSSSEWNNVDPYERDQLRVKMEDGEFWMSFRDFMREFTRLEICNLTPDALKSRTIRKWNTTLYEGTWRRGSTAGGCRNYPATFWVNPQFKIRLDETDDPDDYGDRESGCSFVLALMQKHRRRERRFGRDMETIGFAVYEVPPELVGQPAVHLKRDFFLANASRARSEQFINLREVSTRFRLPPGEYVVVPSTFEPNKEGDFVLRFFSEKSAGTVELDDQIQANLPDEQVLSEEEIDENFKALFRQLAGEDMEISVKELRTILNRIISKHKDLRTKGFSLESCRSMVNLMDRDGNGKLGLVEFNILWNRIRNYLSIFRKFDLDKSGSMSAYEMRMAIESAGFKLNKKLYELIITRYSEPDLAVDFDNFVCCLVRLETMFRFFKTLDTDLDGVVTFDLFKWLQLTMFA
In short: (§1)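 Washed human platelets (7 × 10⁸/mL, Hank's) were exposed to inhibitor for 15 min at 30 °C. Cells were diluted in Tyrode-HEPES pH 7.4, pelleted twice to remove free drug, resuspended in Hank's and equilibrated 3 min. They were then lysed with Triton X-100 plus CaCl₂ and [³H]casein for 20 min at 30 °C. TCA-soluble counts were measured. I50 came from a five-concentration line.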

[2] = target: T1, Calpain-1 catalytic subunit; experiment: The ability of compound to inhibit calpain in a preparation of lysed platelets was measured with a caseinolytic assay(assay 1); conditions: read-out: I50
In short: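 Washed human platelets (6 × 10⁸/mL) in Hank's solution were preincubated with inhibitor at 30 °C for 3 min. CaCl₂, Triton X-100 and [³H]casein were then added and incubated 20 min at 30 °C. The reaction was stopped with TCA, and TCA-soluble radioactivity was counted. I50 was estimated from fractional inhibition at five inhibitor concentrations.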

[3] = target: T1, Calpain-1 catalytic subunit; experiment: The calpain inhibitory activity(I 50) was measured as ability to enter the platelet and inhibit calpain in the intact cells(assay 3); (+)indicates substantial inhibition by 5-44 uM; format: cell-based
In short: (§2)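 Washed human platelets (6 × 10⁸/mL, Hank's buffer) were preincubated with compound in DMSO at 30 °C for 15 min. Final concentrations were 0.8, 5.5, 44 or 440 μM. A23187 plus CaCl₂ was added for 10 min at room temperature. Samples were boiled in SDS sample buffer with leupeptin, run on 8% SDS-PAGE and stained with Coomassie. Loss of actin-binding protein and talin was scored.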

[4] = target: T1, Calpain-1 catalytic subunit; experiment: The ability of compound to inhibit calpain in a preparation of lysed platelets was measured with a caseinolytic assay(assay 1); (+) indicates the compound was inhibitory, but I50 was not determined
[5] = target: T1, Calpain-1 catalytic subunit; experiment: The calpain inhibitory activity(I 50) was measured as ability to enter the platelet and inhibit calpain in the intact cells(assay 3); (-)indicates little inhibition by 444 uM; format: cell-based; in short: as §2
[6] = target: T1, Calpain-1 catalytic subunit; experiment: The calpain inhibitory activity(I 50) was measured as ability to enter the platelet to inhibit calpain after cell lysis(assay 2); (-)indicates little inhibition by 444 uM; in short: as §1

| SMILES | IC50 [1] [nM] | IC50 [2] [nM] | I50 [3] | I50 [4] | I50 [5] | I50 [6] |
| --- | --- | --- | --- | --- | --- | --- |
| CC(C)CCNC(=O)[C@H](CC(C)C)NC(=O)[C@H]1O[C@@H]1C(=O)OCC(Br)(Br)Br | 5000 | – | substantial inhibition by 5-44 uM | substantial inhibition by 5-44 uM | – | – |
| CC(C)CCNC(=O)[C@H](CC(C)C)NC(=O)[C@H]1O[C@@H]1C(=O)Oc1ccc2[nH]cc(CCNC(=O)OC(C)(C)C)c2c1 | 2000 | 2000 | substantial inhibition by 5-44 uM | – | – | – |
| CC(C)CCNC(=O)[C@H](CC(C)C)NC(=O)[C@H]1O[C@@H]1C(=O)OCc1ccccc1Cl | 2000 | – | substantial inhibition by 5-44 uM | substantial inhibition by 5-44 uM | – | – |
| CC(C)CCNC(=O)[C@H](CC(C)C)NC(=O)[C@H]1O[C@@H]1C(=O)NCCc1c[nH]c2ccc(O)cc12 | 4000 | 6000 | – | – | Little inhibition | – |
| CCCCC(COC(=O)[C@H]1O[C@@H]1C(=O)N[C@@H](CC(C)C)C(=O)NCCC(C)C)NC(=O)[C@H](CC(C)C)NC(=O)OCc1ccccc1 (stereo partly drawn) | – | 100000 | – | – | Little inhibition | – |

Next, values leading:

| IC50 [1] [nM] | IC50 [2] [nM] | I50 [3] | I50 [4] | I50 [5] | I50 [6] | SMILES |
| --- | --- | --- | --- | --- | --- | --- |
| 3000 | 500 | substantial inhibition by 5-44 uM | – | – | – | CC(C)CCNC(=O)[C@H](CC(C)C)NC(=O)[C@H]1O[C@@H]1C(=O)OCCF |
| 300 | 2000 | substantial inhibition by 5-44 uM | – | – | – | CC(C)CCNC(=O)[C@H](CC(C)C)NC(=O)[C@H]1O[C@@H]1C(=O)OCCCl |
| 1000 | 700 | substantial inhibition by 5-44 uM | – | – | – | CC(C)CCNC(=O)[C@H](CC(C)C)NC(=O)[C@H]1O[C@@H]1C(=O)OCC(Cl)(Cl)Cl |
| 2000 | 1000 | substantial inhibition by 5-44 uM | – | – | – | CC(C)CCNC(=O)[C@H](CC(C)C)NC(=O)[C@H]1O[C@@H]1C(=O)OCCBr |
| 2000 | – | substantial inhibition by 5-44 uM | substantial inhibition by 5-44 uM | – | – | CC(C)CCNC(=O)[C@H](CC(C)C)NC(=O)[C@H]1O[C@@H]1C(=O)OCC(F)(F)F |
| 6000 | – | substantial inhibition by 5-44 uM | substantial inhibition by 5-44 uM | – | – | CC(C)CCNC(=O)[C@H](CC(C)C)NC(=O)[C@H]1O[C@@H]1C(=O)OCCI |
| 4000 | 4000 | substantial inhibition by 5-44 uM | – | – | – | CCOC(=O)[C@H]1O[C@@H]1C(=O)N[C@@H](CC(C)C)C(=O)NCCC(C)C [ALOXISTATIN] |
| – | 40 | – | – | Little inhibition | Little inhibition | CC(C)CCNC(=O)[C@H](CC(C)C)NC(=O)[C@H]1O[C@@H]1C(=O)O [E-64C] |
